{
  "source": "ChEMBL document CHEMBL5303300",
  "about": "“EUbOPEN Chemogenomics Library - Multiplex” (2023)",
  "key": {"Fibroblast": {"tested_on": "Fibroblast", "assay": "Multiplex assay against human fibroblast", "format": "toxicity, cell-based", "conditions": "number of replicates 2", "summary_of_the_method": "(§1)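 Four dyes were applied at seeding to live cells: Hoechst33342, BioTracker Green Microtubule Cytoskeleton Dye, MitoTracker Red and Annexin V Alexa Fluor 680. Imaging after compound addition used a CQ1 microscope at 37°C and 5% CO2. CellPathfinder machine-learning gating then sorted cells into Hoechst high-intensity objects or normal cells, normal cells into healthy, pyknosed or fragmented nuclei, and pyknosed cells into mitotic or apoptotic, with tubulin, mitochondrial-mass and membrane-permeability phenotypes given as per cents of healthy-nucleus cells.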"}, "HEK-293T": {"tested_on": "HEK-293T", "assay": "Multiplex assay against HEK293T", "format": "toxicity, cell-based", "conditions": "human, number of replicates 2", "summary_of_the_method": "as §1"}, "[1]": {"conditions": "24 h, 10 µM, compound concentration 10 uM"}, "[2]": {"conditions": "48 h, 1 µM, compound concentration 1 uM"}, "[3]": {"conditions": "48 h, 10 µM, compound concentration 10 uM"}, "[4]": {"conditions": "12 h, 1 µM, compound concentration 1 uM"}, "[5]": {"conditions": "12 h, 10 µM, compound concentration 10 uM"}, "[6]": {"conditions": "24 h, 1 µM, compound concentration 1 uM"}},
  "note": "Values joined by “and” are separate entries in the source; they are usually repeats but may differ in a detail not shown here. Equal entries are not always repeated.",
  "data": [
    {"smiles": "CN(C)C/C=C/C(=O)Nc1ccc(C(=O)Nc2cccc(Nc3ncc(Cl)c(-c4c[nH]c5ccccc45)n3)c2)cc1", "values": [
      {"measurement": "Population Mitotic Cells (%)", "setting": "Fibroblast; [1]", "result": "20% and 15%"},
      {"measurement": "Population Normal (%)", "setting": "Fibroblast; [1]", "result": "98% and 99%"},
      {"measurement": "Population Pyknosed Nuclei (%)", "setting": "Fibroblast; [1]", "result": "55% and 46%"},
      {"measurement": "Population Tubulin-Different-Phenotype (%)", "setting": "Fibroblast; [1]", "result": "50% and 74%"},
      {"measurement": "Total Cell Count", "setting": "Fibroblast; [1]", "result": "167 and 178"},
      {"measurement": "Population Apoptotic (%)", "setting": "Fibroblast; [2]", "result": "72% and 74%"},
      {"measurement": "Population Fragmented Nuclei (%)", "setting": "Fibroblast; [2]", "result": 15, "unit": "%"},
      {"measurement": "Population Healthy Nuclei (%)", "setting": "Fibroblast; [2]", "result": "55% and 50%"},
      {"measurement": "Population Hoechst High Intensity Objects (%)", "setting": "Fibroblast; [2]", "result": 0, "unit": "%"},
      {"measurement": "Population Membrane Permeable-Phenotype (%)", "setting": "Fibroblast; [2]", "result": "11% and 5%"},
      {"measurement": "Population Mitochondria Different-Phenotype (%)", "setting": "Fibroblast; [2]", "result": "7% and 8%"},
      {"measurement": "Population Mitotic Cells (%)", "setting": "Fibroblast; [2]", "result": "27% and 25%"},
      {"measurement": "Population Normal (%)", "setting": "Fibroblast; [2]", "result": 100, "unit": "%"},
      {"measurement": "Population Pyknosed Nuclei (%)", "setting": "Fibroblast; [2]", "result": "29% and 34%"},
      {"measurement": "Population Tubulin-Different-Phenotype (%)", "setting": "Fibroblast; [2]", "result": "39% and 26%"},
      {"measurement": "Total Cell Count", "setting": "Fibroblast; [2]", "result": "124 and 149"},
      {"measurement": "Population Apoptotic (%)", "setting": "Fibroblast; [3]", "result": 93, "unit": "%"},
      {"measurement": "Population Fragmented Nuclei (%)", "setting": "Fibroblast; [3]", "result": "32% and 24%"},
      {"measurement": "Population Healthy Nuclei (%)", "setting": "Fibroblast; [3]", "result": "20% and 19%"},
      {"measurement": "Population Hoechst High Intensity Objects (%)", "setting": "Fibroblast; [3]", "result": "2% and 0%"},
      {"measurement": "Population Membrane Permeable-Phenotype (%)", "setting": "Fibroblast; [3]", "result": "25% and 18%"},
      {"measurement": "Population Mitochondria Different-Phenotype (%)", "setting": "Fibroblast; [3]", "result": "6% and 5%"},
      {"measurement": "Population Mitotic Cells (%)", "setting": "Fibroblast; [3]", "result": 6, "unit": "%"},
      {"measurement": "Population Normal (%)", "setting": "Fibroblast; [3]", "result": "97% and 99%"},
      {"measurement": "Population Pyknosed Nuclei (%)", "setting": "Fibroblast; [3]", "result": "46% and 56%"},
      {"measurement": "Population Tubulin-Different-Phenotype (%)", "setting": "Fibroblast; [3]", "result": "65% and 68%"},
      {"measurement": "Total Cell Count", "setting": "Fibroblast; [3]", "result": "220 and 196"},
      {"measurement": "Population Apoptotic (%)", "setting": "HEK-293T; [4]", "result": "42% and 60%"},
      {"measurement": "Population Fragmented Nuclei (%)", "setting": "HEK-293T; [4]", "result": "2% and 4%"},
      {"measurement": "Population Healthy Nuclei (%)", "setting": "HEK-293T; [4]", "result": "51% and 52%"},
      {"measurement": "Population Hoechst High Intensity Objects (%)", "setting": "HEK-293T; [4]", "result": "23% and 21%"},
      {"measurement": "Population Membrane Permeable-Phenotype (%)", "setting": "HEK-293T; [4]", "result": "9% and 14%"},
      {"measurement": "Population Mitochondria Different-Phenotype (%)", "setting": "HEK-293T; [4]", "result": "37% and 41%"},
      {"measurement": "Population Mitotic Cells (%)", "setting": "HEK-293T; [4]", "result": "57% and 40%"},
      {"measurement": "Population Normal (%)", "setting": "HEK-293T; [4]", "result": "76% and 78%"},
      {"measurement": "Population Pyknosed Nuclei (%)", "setting": "HEK-293T; [4]", "result": "46% and 43%"},
      {"measurement": "Population Tubulin-Different-Phenotype (%)", "setting": "HEK-293T; [4]", "result": "89% and 83%"},
      {"measurement": "Total Cell Count", "setting": "HEK-293T; [4]", "result": "442 and 379"},
      {"measurement": "Population Apoptotic (%)", "setting": "HEK-293T; [5]", "result": "52% and 73%"},
      {"measurement": "Population Fragmented Nuclei (%)", "setting": "HEK-293T; [5]", "result": "3% and 2%"},
      {"measurement": "Population Healthy Nuclei (%)", "setting": "HEK-293T; [5]", "result": "61% and 57%"},
      {"measurement": "Population Hoechst High Intensity Objects (%)", "setting": "HEK-293T; [5]", "result": "17% and 19%"},
      {"measurement": "Population Membrane Permeable-Phenotype (%)", "setting": "HEK-293T; [5]", "result": "10% and 5%"},
      {"measurement": "Population Mitochondria Different-Phenotype (%)", "setting": "HEK-293T; [5]", "result": "26% and 31%"},
      {"measurement": "Population Mitotic Cells (%)", "setting": "HEK-293T; [5]", "result": "47% and 26%"},
      {"measurement": "Population Normal (%)", "setting": "HEK-293T; [5]", "result": "82% and 80%"},
      {"measurement": "Population Pyknosed Nuclei (%)", "setting": "HEK-293T; [5]", "result": "35% and 40%"},
      {"measurement": "Population Tubulin-Different-Phenotype (%)", "setting": "HEK-293T; [5]", "result": "91% and 95%"},
      {"measurement": "Total Cell Count", "setting": "HEK-293T; [5]", "result": "459 and 452"},
      {"measurement": "Population Apoptotic (%)", "setting": "HEK-293T; [6]", "result": "61% and 75%"},
      {"measurement": "Population Fragmented Nuclei (%)", "setting": "HEK-293T; [6]", "result": "4% and 5%"},
      {"measurement": "Population Healthy Nuclei (%)", "setting": "HEK-293T; [6]", "result": "43% and 50%"},
      {"measurement": "Population Hoechst High Intensity Objects (%)", "setting": "HEK-293T; [6]", "result": "24% and 23%"},
      {"measurement": "Population Membrane Permeable-Phenotype (%)", "setting": "HEK-293T; [6]", "result": "10% and 5%"},
      {"measurement": "Population Mitochondria Different-Phenotype (%)", "setting": "HEK-293T; [6]", "result": "44% and 45%"},
      {"measurement": "Population Mitotic Cells (%)", "setting": "HEK-293T; [6]", "result": "38% and 24%"},
      {"measurement": "Population Normal (%)", "setting": "HEK-293T; [6]", "result": "75% and 76%"},
      {"measurement": "Population Pyknosed Nuclei (%)", "setting": "HEK-293T; [6]", "result": "51% and 43%"},
      {"measurement": "Population Tubulin-Different-Phenotype (%)", "setting": "HEK-293T; [6]", "result": "84% and 77%"},
      {"measurement": "Total Cell Count", "setting": "HEK-293T; [6]", "result": "394 and 349"},
      {"measurement": "Population Apoptotic (%)", "setting": "HEK-293T; [1]", "result": "67% and 83%"},
      {"measurement": "Population Fragmented Nuclei (%)", "setting": "HEK-293T; [1]", "result": "6% and 4%"},
      {"measurement": "Population Healthy Nuclei (%)", "setting": "HEK-293T; [1]", "result": "49% and 46%"},
      {"measurement": "Population Hoechst High Intensity Objects (%)", "setting": "HEK-293T; [1]", "result": "19% and 20%"},
      {"measurement": "Population Membrane Permeable-Phenotype (%)", "setting": "HEK-293T; [1]", "result": "9% and 3%"},
      {"measurement": "Population Mitochondria Different-Phenotype (%)", "setting": "HEK-293T; [1]", "result": "22% and 35%"},
      {"measurement": "Population Mitotic Cells (%)", "setting": "HEK-293T; [1]", "result": "32% and 16%"},
      {"measurement": "Population Normal (%)", "setting": "HEK-293T; [1]", "result": "80% and 79%"},
      {"measurement": "Population Pyknosed Nuclei (%)", "setting": "HEK-293T; [1]", "result": "43% and 48%"},
      {"measurement": "Population Tubulin-Different-Phenotype (%)", "setting": "HEK-293T; [1]", "result": "87% and 94%"},
      {"measurement": "Total Cell Count", "setting": "HEK-293T; [1]", "result": "472 and 454"},
      {"measurement": "Population Apoptotic (%)", "setting": "HEK-293T; [2]", "result": "79% and 73%"},
      {"measurement": "Population Fragmented Nuclei (%)", "setting": "HEK-293T; [2]", "result": "8% and 7%"},
      {"measurement": "Population Healthy Nuclei (%)", "setting": "HEK-293T; [2]", "result": "49% and 42%"},
      {"measurement": "Population Hoechst High Intensity Objects (%)", "setting": "HEK-293T; [2]", "result": "20% and 22%"},
      {"measurement": "Population Membrane Permeable-Phenotype (%)", "setting": "HEK-293T; [2]", "result": "3% and 7%"},
      {"measurement": "Population Mitochondria Different-Phenotype (%)", "setting": "HEK-293T; [2]", "result": "43% and 55%"},
      {"measurement": "Population Mitotic Cells (%)", "setting": "HEK-293T; [2]", "result": "20% and 26%"},
      {"measurement": "Population Normal (%)", "setting": "HEK-293T; [2]", "result": "79% and 77%"},
      {"measurement": "Population Pyknosed Nuclei (%)", "setting": "HEK-293T; [2]", "result": "42% and 49%"},
      {"measurement": "Population Tubulin-Different-Phenotype (%)", "setting": "HEK-293T; [2]", "result": "63% and 74%"},
      {"measurement": "Total Cell Count", "setting": "HEK-293T; [2]", "result": "354 and 385"},
      {"measurement": "Population Apoptotic (%)", "setting": "HEK-293T; [3]", "result": "79% and 85%"},
      {"measurement": "Population Fragmented Nuclei (%)", "setting": "HEK-293T; [3]", "result": "8% and 7%"},
      {"measurement": "Population Healthy Nuclei (%)", "setting": "HEK-293T; [3]", "result": "36% and 31%"},
      {"measurement": "Population Hoechst High Intensity Objects (%)", "setting": "HEK-293T; [3]", "result": "21% and 19%"},
      {"measurement": "Population Membrane Permeable-Phenotype (%)", "setting": "HEK-293T; [3]", "result": "7% and 3%"},
      {"measurement": "Population Mitochondria Different-Phenotype (%)", "setting": "HEK-293T; [3]", "result": "33% and 41%"},
      {"measurement": "Population Mitotic Cells (%)", "setting": "HEK-293T; [3]", "result": "20% and 14%"},
      {"measurement": "Population Normal (%)", "setting": "HEK-293T; [3]", "result": "78% and 80%"},
      {"measurement": "Population Pyknosed Nuclei (%)", "setting": "HEK-293T; [3]", "result": "54% and 60%"},
      {"measurement": "Population Tubulin-Different-Phenotype (%)", "setting": "HEK-293T; [3]", "result": "82% and 97%"},
      {"measurement": "Total Cell Count", "setting": "HEK-293T; [3]", "result": "449 and 445"}
    ]}
  ]
}
